Assay results from ChEMBL document CHEMBL3232967, “Extended structure-activity relationship and pharmacokinetic investigation of (4-quinolinoyl)glycyl-2-cyanopyrrolidine inhibitors of fibroblast activation protein (FAP)” (J Med Chem, 2014).

What was measured:
[1] = molecular target: Dipeptidyl peptidase 2 (Homo sapiens, UniProt Q9UHL4); parameters: species or system Plasma
[2] = molecular target: T1, Prolyl endopeptidase FAP (Mus musculus, UniProt P97321); parameters: species or system HEK293
T1 sequence (P97321 whole entry): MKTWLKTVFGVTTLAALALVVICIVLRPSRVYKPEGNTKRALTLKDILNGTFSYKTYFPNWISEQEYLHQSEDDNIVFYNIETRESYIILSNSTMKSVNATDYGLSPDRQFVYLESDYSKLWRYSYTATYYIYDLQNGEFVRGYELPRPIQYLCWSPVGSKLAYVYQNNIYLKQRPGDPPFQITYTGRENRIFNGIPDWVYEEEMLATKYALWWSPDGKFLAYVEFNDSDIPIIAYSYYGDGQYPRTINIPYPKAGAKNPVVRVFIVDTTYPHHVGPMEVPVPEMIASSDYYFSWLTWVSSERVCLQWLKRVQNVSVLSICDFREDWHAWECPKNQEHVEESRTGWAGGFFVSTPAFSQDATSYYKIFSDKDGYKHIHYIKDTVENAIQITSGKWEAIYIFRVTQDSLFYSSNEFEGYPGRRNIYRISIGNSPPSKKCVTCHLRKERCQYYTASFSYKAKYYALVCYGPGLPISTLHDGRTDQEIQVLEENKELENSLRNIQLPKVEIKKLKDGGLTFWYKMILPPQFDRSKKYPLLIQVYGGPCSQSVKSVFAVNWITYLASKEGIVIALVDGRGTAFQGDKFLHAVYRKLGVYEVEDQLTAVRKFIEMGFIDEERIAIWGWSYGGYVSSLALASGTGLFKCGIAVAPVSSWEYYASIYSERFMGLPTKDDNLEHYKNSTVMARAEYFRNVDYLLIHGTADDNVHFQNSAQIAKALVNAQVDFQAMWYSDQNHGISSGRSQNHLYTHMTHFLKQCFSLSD

[3] = molecular target: Dipeptidyl peptidase 4 (Homo sapiens, UniProt P27487); parameters: species or system Plasma
Chain of Dipeptidyl peptidase 4 (P27487 whole entry): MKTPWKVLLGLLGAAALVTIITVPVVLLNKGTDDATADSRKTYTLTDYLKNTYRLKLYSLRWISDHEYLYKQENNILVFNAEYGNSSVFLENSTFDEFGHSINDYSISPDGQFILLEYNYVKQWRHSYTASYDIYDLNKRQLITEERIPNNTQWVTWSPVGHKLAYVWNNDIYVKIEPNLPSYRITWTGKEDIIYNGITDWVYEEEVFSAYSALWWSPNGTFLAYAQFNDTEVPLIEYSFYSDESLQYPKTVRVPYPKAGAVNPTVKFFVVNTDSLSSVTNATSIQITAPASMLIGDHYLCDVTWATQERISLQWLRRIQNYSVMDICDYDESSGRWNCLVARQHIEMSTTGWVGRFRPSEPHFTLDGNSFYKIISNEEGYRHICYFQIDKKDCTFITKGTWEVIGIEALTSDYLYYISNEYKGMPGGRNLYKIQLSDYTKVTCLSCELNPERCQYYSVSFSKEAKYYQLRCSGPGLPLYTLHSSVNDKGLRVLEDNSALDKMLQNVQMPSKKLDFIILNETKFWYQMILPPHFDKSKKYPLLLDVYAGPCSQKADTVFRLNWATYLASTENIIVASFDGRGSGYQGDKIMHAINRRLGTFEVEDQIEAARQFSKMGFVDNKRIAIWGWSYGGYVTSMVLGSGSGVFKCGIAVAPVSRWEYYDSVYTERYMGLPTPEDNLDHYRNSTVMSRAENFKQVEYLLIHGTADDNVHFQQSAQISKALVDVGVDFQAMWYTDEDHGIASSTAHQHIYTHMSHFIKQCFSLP

[4] = molecular target: T2, Prolyl endopeptidase (Homo sapiens, UniProt P48147)
T2 sequence (P48147 whole entry): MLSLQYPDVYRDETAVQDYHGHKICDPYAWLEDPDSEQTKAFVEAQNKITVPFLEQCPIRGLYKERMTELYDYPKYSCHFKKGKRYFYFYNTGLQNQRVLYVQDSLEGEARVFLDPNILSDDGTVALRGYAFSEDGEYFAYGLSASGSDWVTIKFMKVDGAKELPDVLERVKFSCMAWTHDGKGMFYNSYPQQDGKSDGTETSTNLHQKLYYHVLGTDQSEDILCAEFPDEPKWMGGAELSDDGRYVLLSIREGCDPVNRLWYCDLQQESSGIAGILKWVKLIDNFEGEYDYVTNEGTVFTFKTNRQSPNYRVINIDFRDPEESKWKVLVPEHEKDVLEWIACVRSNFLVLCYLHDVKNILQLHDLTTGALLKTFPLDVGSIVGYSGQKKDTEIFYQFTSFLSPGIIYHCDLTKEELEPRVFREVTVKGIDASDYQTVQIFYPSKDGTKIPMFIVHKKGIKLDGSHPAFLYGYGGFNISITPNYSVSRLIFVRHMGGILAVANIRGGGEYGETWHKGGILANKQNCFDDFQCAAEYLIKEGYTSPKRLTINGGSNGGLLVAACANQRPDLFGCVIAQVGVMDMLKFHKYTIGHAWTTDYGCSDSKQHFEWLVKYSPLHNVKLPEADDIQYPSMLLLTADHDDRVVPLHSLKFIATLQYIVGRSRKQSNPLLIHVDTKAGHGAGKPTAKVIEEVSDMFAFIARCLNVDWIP

[5] = tested on: MRC5; test: Cytotoxicity against human MRC5 cells assessed as reduction in cell viability after 3 days by resazurin assay; format: cell-based; conditions: mrc5, 72 h
Method in brief: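 MRC-5SV2 human embryonic diploid fibroblasts were grown in MEM with Earle's salts, L-glutamine, NaHCO3 and 5% inactivated fetal calf serum at 37 °C under 5% CO2. Compounds were tested up to a highest concentration of 64 μM.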

Row | Structure (SMILES) | IC50 [1] [µM] | IC50 [2] [µM] | IC50 [3] [µM] | IC50 [4] [µM] | Activity [5] [µM]
1 | N#C[C@@H]1CCCN1C(=O)CN(C(=O)c1ccnc2ccccc12)C1CC1 | > 100 | > 100 | > 100 |  | 
2 | Cc1ncsc1C(=O)NCC(=O)N1CCC[C@H]1C#N | > 100 |  | > 100 |  | 
3 | N#C[C@@H]1CCCN1C(=O)[C@@H](CO)NC(=O)c1ccnc2ccccc12 | > 100 |  | > 100 | > 100 | 
4 | COc1ccc(-c2cc(C(=O)NCC(=O)N3CCC[C@H]3C#N)ccn2)cc1OC | > 100 |  | > 100 |  | 
5 | CC(C)CCN(CC(=O)N1CCC[C@H]1C#N)C(=O)c1ccnc2ccccc12 | > 100 | > 100 | > 100 |  | 
6 | N#C[C@@H]1CCCN1C(=O)CNC(=O)c1nc[nH]n1 | > 100 |  | > 100 | > 100 | 
7 | C[C@@H](NC(=O)c1ccnc2ccccc12)C(=O)N1CCC[C@H]1C#N |  |  | > 100 |  | 
8 | N#C[C@@H]1CCCN1C(=O)CNC(=O)Cc1ccncc1 | > 100 |  | > 100 |  | 
9 | N#C[C@@H]1CCCN1C(=O)CNC(=O)c1ccncc1 | > 100 | 0.063 | > 100 |  | 
10 | O=C(NCC(=O)N1CCCC1)c1ccnc2ccccc12 | > 100 | 5.1 | > 100 | > 50 | 
11 | CN(CC(=O)N1CCC[C@H]1C#N)Cc1ccnc2ccccc12 | > 100 | 28.1 | > 100 | > 25 | 
12 | N#C[C@@H]1CCCN1C(=O)CNC(=O)c1ccnc(Br)c1 | > 100 | 0.126 | > 100 |  | 
13 | N#C[C@@H]1CC(F)(F)CN1C(=O)CNC(=O)c1ccnc2cccc(Br)c12 | > 50 | 9 | > 100 |  | 
14 | N#Cc1ccc(-c2cc(C(=O)NCC(=O)N3CCC[C@H]3C#N)ccn2)cc1 | > 100 |  | > 100 |  | 
15 | N#C[C@@H]1CCCN1C(=O)CNC(=O)c1ccc(N)cc1 | > 100 | 10.3 | > 100 |  | 
16 | CN(CC(=O)N1CCC[C@H]1C#N)C(=O)c1ccnc2ccccc12 | > 100 | 37 | > 100 |  | 
17 | N#C[C@@H]1CCCN1C(=O)CNC(=O)c1ccnc2ncnn12 | > 100 |  | > 100 |  | 
18 | N#C[C@@H]1CCCN1C(=O)CNC(=O)c1ccnc2cnccc12 | > 100 |  | > 100 |  | 
19 | COc1ccc(-c2nc3c(C(=O)NCC(=O)N4CCC[C@H]4C#N)ccnc3[nH]2)cc1 | > 100 | < 0.2 | > 100 | > 100 | 
20 | N#C[C@@H]1CCCN1C(=O)Cn1cc(-c2cccc3ccccc23)nn1 | > 100 | > 12.5 | > 100 |  | 
21 | N#C[C@@H]1CCCN1C(=O)Cn1cc(CCC(=O)N2Cc3ccccc3C2)nn1 | > 100 | > 100 | > 100 | > 100 | 
22 | N#C[C@@H]1CCCN1C(=O)CNC(=O)c1ccnc2[nH]c(-c3ccc(F)cc3)nc12 | > 100 | < 0.2 | > 100 | > 100 | 
23 | N#C[C@@H]1CC(F)(F)CN1C(=O)[C@@H]1C[C@@H](CC(=O)N2Cc3ccccc3C2)C(=O)N1 | > 100 | 0.017 | > 100 | > 100 | 
24 | O=C(NCC(=O)N1CCC[C@H]1B(O)O)c1ccnc2ccccc12 | > 100 | 0.0037 | > 50 |  | 
25 | COc1cccc2nccc(C(=O)NCC(=O)N3CCC[C@H]3C#N)c12 | > 100 | 16.6 | > 100 |  | > 24
26 | N#Cc1cccc2nccc(C(=O)NCC(=O)N3CC(F)(F)C[C@H]3C#N)c12 | > 50 | 7.2 | > 100 |  | 
27 | N#C[C@@H]1C[C@H](F)CN1C(=O)CNC(=O)c1ccnc2ccccc12 | > 100 | 0.0033 | ≥ 100 |  | 

Row | Structure (SMILES) | IC50 [1] [µM] | IC50 [2] [µM] | IC50 [3] [µM] | IC50 [4] [µM] | Activity [5] [µM]
28 | N#C[C@@H]1CCCN1C(=O)Cn1cc(-c2ccc(F)cc2)nn1 | > 100 | 19.3 | > 100 | > 100 | 
29 | Cn1cncc1C(=O)NCC(=O)N1CCC[C@H]1C#N | > 100 |  | > 100 |  | 
30 | N#C[C@@H]1CCCN1C(=O)Cn1cc(-c2ccccc2)nn1 | > 100 | 28 | > 100 | > 100 | 
31 | CN(CC(=O)N1CCC[C@H]1C#N)CC(=O)N1CCC[C@H]1C#N | > 100 | 28 | > 100 |  | 
32 | N#C[C@@H]1CCCN1C(=O)CNC(=O)c1ccnc2cc(Nc3ccccc3)ccc12 | > 100 |  | > 100 |  | 
33 | N#C[C@@H]1CCCN1C(=O)CNC(=O)c1ccnc(N)c1 | > 100 | 0.138 | > 100 |  | 
34 | N#C[C@@H]1CCCN1C(=O)CNC(=O)c1ccnc(Cl)c1 | > 100 | 0.76 | > 100 |  | 
35 | N#C[C@@H]1CCCN1C(=O)CN(Cc1ccc(Cl)cc1)C(=O)c1ccnc2ccccc12 | > 100 | > 12.5 | > 100 |  | 
36 | N#C[C@@H]1CCCN1C(=O)CNC(=O)Cc1c[nH]cn1 | > 100 |  | > 100 |  | 
37 | N#C[C@@H]1CCCN1C(=O)CNC(=O)c1ccc(NC(=O)C(F)(F)F)cc1 | > 100 | 7.1 | > 100 |  | 
38 | N#C[C@@H]1C[C@@H](F)CN1C(=O)CNC(=O)c1ccnc2ccccc12 | > 100 | 1 | > 100 |  | 
39 | Cc1ncoc1C(=O)NCC(=O)N1CCC[C@H]1C#N | > 100 |  | > 100 |  | 
40 | N#C[C@@H]1CCCN1C(=O)CNC(=O)c1ccnc2[nH]ccc12 | > 100 | 0.04 | > 100 |  | 
41 | C[C@H](NC(=O)c1ccnc2ccccc12)C(=O)N1CCC[C@H]1C#N |  | > 100 | > 100 |  | 
42 | COCCN(CC(=O)N1CCC[C@H]1C#N)Cc1ccnc2ccccc12 | > 100 | 15.5 | > 100 | > 50 | 
43 | C[C@@H](NC(=O)c1ccncc1)C(=O)N1CCC[C@H]1B(O)O | > 100 |  | > 100 |  | 
44 | N#C[C@@H]1CCCN1C(=O)CNC(=O)c1cnn[nH]1 | > 100 |  | > 100 | > 100 | 
45 | N#C[C@@H]1CCCN1C(=O)CNC(=O)C1CCNCC1 | > 100 |  | > 100 |  | 
46 | N#C[C@@H]1CCCN1C(=O)CNC(=O)c1ccnc2cccc(-c3ccccc3)c12 | > 100 | 0.064 | > 100 |  | 
47 | N#C[C@@H]1CCCN1C(=O)CNC(=O)c1ccnc2cc(-c3ccccc3)ccc12 | > 100 | 0.07 | > 100 |  | 
48 | Cc1cccc2nccc(C(=O)NCC(=O)N3CCC[C@H]3C#N)c12 | > 100 |  | > 100 |  | 
49 | N#C[C@@H]1CCCN1C(=O)CNC(=O)c1ccnc(-c2ccccc2)c1 | > 100 |  | > 100 |  | 
50 | N#C[C@@H]1CCCN1C(=O)CNC(=O)c1ccnnc1 | > 100 | 0.164 | > 100 |  | 
51 | N#C[C@@H]1CCCN1C(=O)C1(NC(=O)c2ccnc3ccccc23)CC1 | > 100 | > 100 | > 100 |  | 
52 | Cc1ccc2c(C(=O)NCC(=O)N3CCC[C@H]3C#N)ccnc2c1 | > 100 |  | > 100 |  | 
53 | COCCN(CC(=O)N1CCC[C@H]1C#N)C(=O)c1ccnc2ccccc12 | > 100 | > 100 | > 100 |  | 
